According to ChEMBL document CHEMBL1629526, “4-[1-(Substituted aryl/alkyl carbonyl)-benzoimidazol-2-yl]-benzenesulfonic acids: synthesis, antimicrobial activity, QSAR studies, and antiviral evaluation” (Eur J Med Chem, 2010):
In brackets after ≈: the same amount, converted by molar mass.

Experiments:
Candida albicans = assay: Antimicrobial activity against Candida albicans after 48 hrs by tube dilution method; type: functional
[1] = tested on: Respiratory syncytial virus; assay: Antiviral activity against Respiratory syncytial virus infected in human HeLa cells assessed as inhibition of virus induced cytopathicity after 2 to 4 days by MTS assay; type: functional, organism-based
Influenza B virus [2] = assay: Antiviral activity against Influenza B virus infected in MDCK cells assessed as inhibition of virus induced cytopathicity after 2 to 4 days by MTS assay; type: functional, organism-based
[3] = Cytotoxicity against african green monkey Vero cells assessed as altered cell morphology; type: cell-based; settings: chlorocebus sabaeus
Procedure, shortened: (§1)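 Uninfected cell cultures run alongside the antiviral assays, exposed to serial compound dilutions and incubated at 37 °C for 2–4 days. Toxicity was scored microscopically and reported as the minimum cytotoxic concentration (MCC), the lowest concentration causing a detectable change in normal cell morphology.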

[4] = tested on: Vesicular stomatitis virus; assay: Antiviral activity against Vesicular stomatitis virus infected in human HeLa cells assessed as inhibition of virus induced cytopathicity by visual scoring of CPE; type: functional, organism-based
Influenza B virus [5] = assay: Antiviral activity against Influenza B virus infected in MDCK cells assessed as inhibition of virus induced cytopathicity by visual scoring of CPE; type: functional, organism-based
Escherichia coli = assay: Antimicrobial activity against Escherichia coli after 24 hrs by tube dilution method; type: functional
Influenza A virus [6] = assay: Antiviral activity against Influenza A H3N2 virus subtype infected in MDCK cells assessed as inhibition of virus induced cytopathicity after 2 to 4 days by MTS assay; type: functional, organism-based
Coxsackievirus B4 [7] = assay: Antiviral activity against Coxsackie virus B4 infected in african green monkey Vero cells assessed as inhibition of virus induced cytopathicity after 2 to 4 days by MTS assay; type: functional, organism-based; settings: Enterovirus B
Influenza A virus [8] = assay: Antiviral activity against Influenza A H1N1 virus subtype infected in MDCK cells assessed as inhibition of virus induced cytopathicity after 2 to 4 days by MTS assay; type: functional, organism-based
[9] = tested on: Vesicular stomatitis virus; assay: Antiviral activity against Vesicular stomatitis virus infected in HEL cells assessed as inhibition of virus induced cytopathicity after 2 to 4 days by MTS assay; type: functional, organism-based
[10] = tested on: Vesicular stomatitis virus; assay: Antiviral activity against Vesicular stomatitis virus infected in human HeLa cells assessed as inhibition of virus induced cytopathicity after 2 to 4 days by MTS assay; type: functional, organism-based
Coxsackievirus B4 [11] = assay: Antiviral activity against coxsackievirus B4 infected in human HeLa cells assessed as inhibition of virus induced cytopathicity by visual scoring of CPE; type: functional, organism-based; settings: Enterovirus B
Aspergillus niger = assay: Antimicrobial activity against Aspergillus niger after 7 days by tube dilution method; type: functional; settings: 168 h
Human alphaherpesvirus 1 [12] = assay: Antiviral activity against Herpes simplex virus 1 KOS infected in HEL cells assessed as inhibition of virus induced cytopathicity after 2 to 4 days by MTS assay; type: functional, organism-based; settings: Human alphaherpesvirus 1, KOS
Punta Toro virus = assay: Antiviral activity against Punta Toro virus infected in african green monkey Vero cells assessed as inhibition of virus induced cytopathicity after 2 to 4 days by MTS assay; type: functional, organism-based
[13] = Cytotoxicity against MDCK cells assessed as altered cell morphology; type: cell-based, Canis lupus familiaris; settings: dog; procedure, shortened: as §1
[14] = Cytotoxicity against cat CRFK cells assessed as cell viability by MTS assay; type: cell-based, Felis catus; settings: crfk
Procedure, shortened: (§2)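 Uninfected cultures were run in parallel with the antiviral assays. Viability was read by colorimetric formazan MTS assay.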

Vaccinia virus = assay: Antiviral activity against Vaccinia virus infected in HEL cells assessed as inhibition of virus induced cytopathicity after 2 to 4 days by MTS assay; type: functional, organism-based; settings: Orthopoxvirus vaccinia
Influenza A virus [15] = assay: Antiviral activity against Influenza A H3N2 virus subtype infected in MDCK cells assessed as inhibition of virus induced cytopathicity by visual scoring of CPE; type: functional, organism-based
Felid alphaherpesvirus 1 = assay: Antiviral activity against Feline herpesvirus 1 infected in cat CRFK cells assessed as inhibition of virus induced cytopathicity after 2 to 4 days by MTS assay; type: functional, organism-based; settings: Felid alphaherpesvirus 1, CRFK
HeLa = assay: Cytotoxicity against human HeLa cells assessed as cell viability by MTS assay; type: cell-based; settings: hela; procedure, shortened: as §2
Human alphaherpesvirus 1 [16] = assay: Antiviral activity against thymidine kinase deficient acyclovir-resistant Herpes simplex virus 1 KOS infected in HEL cells assessed as inhibition of virus induced cytopathicity after 2 to 4 days by MTS assay; type: functional, organism-based; settings: Human alphaherpesvirus 1, KOS
[17] = tested on: Mammalian orthoreovirus 1; assay: Antiviral activity against Reovirus 1 virus infected in african green monkey Vero cells assessed as inhibition of virus induced cytopathicity after 2 to 4 days by MTS assay; type: functional, organism-based; settings: Mammalian orthoreovirus 1, Vero
Human alphaherpesvirus 2 = assay: Antiviral activity against Herpes simplex virus 2 G infected in HEL cells assessed as inhibition of virus induced cytopathicity after 2 to 4 days by MTS assay; type: functional, organism-based; settings: Human alphaherpesvirus 2, strain G
MDCK = assay: Cytotoxicity against MDCK cells assessed as cell viability by MTS assay; type: cell-based, Canis lupus familiaris; settings: dog, mdck; procedure, shortened: as §2
Bacillus subtilis = assay: Antimicrobial activity against Bacillus subtilis after 24 hrs by tube dilution method; type: functional
Procedure, shortened: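 Serial dilutions in double-strength nutrient broth (I.P.) with ciprofloxacin as reference, tube dilution, incubated 37 °C for 24 h. MIC is the lowest concentration that inhibited growth.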

Sindbis virus = assay: Antiviral activity against Sindbis virus infected in african green monkey Vero cells assessed as inhibition of virus induced cytopathicity after 2 to 4 days by MTS assay; type: functional, organism-based
Human respirovirus 3 = assay: Antiviral activity against parainfluenza-3 virus infected in african green monkey Vero cells assessed as inhibition of virus induced cytopathicity after 2 to 4 days by MTS assay; type: functional, organism-based; settings: Human respirovirus 3, Vero
Influenza A virus [18] = assay: Antiviral activity against Influenza A H1N1 virus subtype infected in MDCK cells assessed as inhibition of virus induced cytopathicity by visual scoring of CPE; type: functional, organism-based
[19] = Cytotoxicity against human HeLa cells assessed as altered cell morphology; type: cell-based; procedure, shortened: as §1
[20] = Cytotoxicity against human HEL cells assessed as altered cell morphology; type: cell-based; procedure, shortened: as §1
Feline coronavirus = assay: Antiviral activity against Feline coronavirus infected in cat CRFK cells assessed as inhibition of virus induced cytopathicity after 2 to 4 days by MTS assay; type: functional, organism-based; settings: Alphacoronavirus 1, CRFK
Staphylococcus aureus = assay: Antimicrobial activity against Staphylococcus aureus after 24 hrs by tube dilution method; type: functional
[21] = tested on: Respiratory syncytial virus; assay: Antiviral activity against Respiratory syncytial virus infected in human HeLa cells assessed as inhibition of virus induced cytopathicity by visual scoring of CPE; type: functional, organism-based
Coxsackievirus B4 [22] = assay: Antiviral activity against coxsackievirus B4 infected in human HeLa cells assessed as inhibition of virus induced cytopathicity after 2 to 4 days by MTS assay; type: functional, organism-based; settings: Enterovirus B

Structure (SMILES) | MFC (Candida albicans) [µg/mL] | EC50 [1] [µg/mL] | EC50 (Influenza B virus [2]) [µg/mL] | MCC [3] [µg/mL] | EC50 [4] [µg/mL] | EC50 (Influenza B virus [5]) [µg/mL] | MBC (Escherichia coli) [µg/mL] | EC50 (Influenza A virus [6]) [µg/mL] | EC50 (Coxsackievirus B4 [7]) [µg/mL] | EC50 (Influenza A virus [8]) [µg/mL] | EC50 [9] [µg/mL] | EC50 [10] [µg/mL] | EC50 (Coxsackievirus B4 [11]) [µg/mL] | MFC (Aspergillus niger) [µg/mL] | EC50 (Human alphaherpesvirus 1 [12]) [µg/mL] | EC50 (Punta Toro virus) [µg/mL] | MCC [13] [µg/mL] | CC50 [14] [µg/mL] | EC50 (Vaccinia virus) [µg/mL] | EC50 (Influenza A virus [15]) [µg/mL] | further results
O=C(c1ccc(O)cc1O)n1c(-c2ccc(S(=O)(=O)O)cc2)nc2ccccc21 | 12.5 (≈ 30.5 µM) | > 100 | > 4 | > 100 | > 100 | > 4 | 1.56 (≈ 3.8 µM) | > 4 | > 100 | > 4 | > 20 | > 100 | > 100 | > 50 | > 20 | > 100 | 20 | > 100 | > 20 | > 4 | EC50 (Felid alphaherpesvirus 1): > 100 µg/mL; CC50 (HeLa): > 100 µg/mL; EC50 (Human alphaherpesvirus 1 [16]): > 20 µg/mL; EC50 [17]: > 100 µg/mL; EC50 (Human alphaherpesvirus 2): > 20 µg/mL; CC50 (MDCK): 54 µg/mL (≈ 132 µM); MBC (Bacillus subtilis): 25 µg/mL (≈ 60.9 µM); EC50 (Sindbis virus): > 100 µg/mL; EC50 (Human respirovirus 3): > 100 µg/mL; EC50 (Influenza A virus [18]): > 4 µg/mL; MCC [19]: > 100 µg/mL; MCC [20]: 100 µg/mL; EC50 (Feline coronavirus): > 100 µg/mL; MBC (Staphylococcus aureus): 12.5 µg/mL (≈ 30.5 µM); EC50 [21]: > 100 µg/mL; EC50 (Coxsackievirus B4 [22]): > 100 µg/mL
Nc1ccccc1C(=O)n1c(-c2ccc(S(=O)(=O)O)cc2)nc2ccccc21 | 50 (≈ 127 µM) | > 20 | > 4 | 20 | > 20 | > 4 | 1.56 (≈ 3.97 µM) | > 4 | > 4 | > 4 | > 100 | > 20 | > 20 | > 50 | > 100 | > 4 | ≥ 4 | 11 (≈ 28 µM) | > 100 | > 4 | EC50 (Felid alphaherpesvirus 1): > 4 µg/mL; CC50 (HeLa): > 100 µg/mL; EC50 (Human alphaherpesvirus 1 [16]): > 100 µg/mL; EC50 [17]: > 4 µg/mL; EC50 (Human alphaherpesvirus 2): > 100 µg/mL; CC50 (MDCK): 4.1 µg/mL (≈ 10.4 µM); MBC (Bacillus subtilis): > 50 µg/mL; EC50 (Sindbis virus): > 4 µg/mL; EC50 (Human respirovirus 3): > 4 µg/mL; EC50 (Influenza A virus [18]): > 4 µg/mL; MCC [19]: ≥ 20 µg/mL; MCC [20]: > 100 µg/mL; EC50 (Feline coronavirus): > 4 µg/mL; MBC (Staphylococcus aureus): 50 µg/mL (≈ 127 µM); EC50 [21]: > 20 µg/mL; EC50 (Coxsackievirus B4 [22]): > 20 µg/mL
